Calls of active or inactive are those of the source. The rule behind the calls is not given here.
Test system: Saccharomyces sp.
Assay: (§1) Inhibition of Saccharomyces sp. alpha-glucosidase
How it was run: (§2)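 Read spectrophotometrically at pH 6.9 and 37 °C in 50 mM sodium phosphate buffer with 100 mM NaCl. Substrate was 0.5 mM p-nitrophenyl α-D-glucopyranoside, and enzyme was 250 m units/mL. The rise in absorbance at 400 nm from PNP-G hydrolysis was followed continuously. 1-Deoxynojirimycin (0.425 mM) and acarbose (0.78 mM) served as positive controls. Modified from Oki et al.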

Structure (SMILES)	Activity
C=C(C)[C@@H]1CC[C@]2(C=O)CC[C@]3(C)[C@H](CC[C@@H]4[C@@]5(C)CC[C@H](O)C(C)(C)[C@@H]5CC[C@]43C)[C@@H]12	inactive
O=c1ccc2cc(O)c(O)cc2o1	inactive
CC[C@H](/C=C/[C@@H](C)[C@H]1CC[C@H]2[C@@H]3CC=C4C[C@@H](O)CC[C@]4(C)[C@H]3CC[C@]12C)C(C)C	inactive
C=C(C)[C@@H]1CC[C@]2(CO)CC[C@]3(C)[C@H](CC[C@@H]4[C@@]5(C)CC[C@H](O)C(C)(C)[C@@H]5CC[C@]43C)[C@@H]12	inactive
CO[C@H]1O[C@H](CO)[C@H](O)[C@H](O)[C@H]1O	inactive
CC[C@H](CC[C@@H](C)[C@H]1CC[C@H]2[C@@H]3CC=C4C[C@@H](O)CC[C@]4(C)[C@H]3CC[C@]12C)C(C)C	inactive
C=C1[C@@H]2CC[C@@]3(C)[C@@H](c4ccoc4)OC(=O)C[C@@]13O[C@H]1CC(=O)C(C)(C)[C@H](C(O)C(=O)OC)[C@]12C (stereo not given in full)	inactive
COc1cc(C(=O)O)cc(OC)c1O	inactive
C=C(C)[C@@H]1CC[C@]2(C)CC[C@]3(C)[C@H](CC[C@@H]4[C@@]5(C)CC[C@H](O)C(C)(C)[C@@H]5CC[C@]43C)[C@@H]12	inactive
C=C(C)[C@@H]1CC[C@]2(C(=O)O)CC[C@]3(C)[C@H](CC[C@@H]4[C@@]5(C)CC[C@H](O)C(C)(C)[C@@H]5CC[C@]43C)[C@@H]12	inactive

Target: not listed separately
Assay: as §1
How it was run: as §2

Structure (SMILES)	IC50
OC[C@H]1NC[C@H](O)[C@@H](O)[C@@H]1O [DUVOGLUSTAT]	425 µM
COc1cc(C(=O)O)ccc1O [VANILLIC ACID]	69 µM
C=C1[C@H](OC(C)=O)C[C@]2(C)CC[C@]3(C)[C@H](CC[C@@H]4[C@@]5(C)CC[C@H](OC(C)=O)C(C)(C)[C@@H]5CC[C@]43C)[C@H]2[C@H]1C	10 µM
C=C1[C@H](O)C[C@]2(C)CC[C@]3(C)[C@H](CC[C@@H]4[C@@]5(C)CC[C@H](O)C(C)(C)[C@@H]5CC[C@]43C)[C@H]2[C@H]1C	51.9 µM
C[C@H]1C(=O)CC[C@@H]2[C@]1(C)CC[C@H]1[C@@]2(C)CC[C@@]2(C)[C@@H]3CC(C)(C)CC[C@]3(C)CC[C@]12C [FRIEDELINE]	321 µM

From ChEMBL document CHEMBL1149883, “alpha-Glucosidase inhibitory activity of triterpenoids from Cichorium intybus” (J Nat Prod, 2008)
